These results are taken from ChEMBL document CHEMBL1123648, “Synthesis, chemical reactivity, and antileukemic activity of 5-substituted 6,7-bis(hydroxymethyl)pyrrolo[1,2-c]thiazole biscarbamates and the corresponding sulfoxides and sulfones” (1987).

Assay [1] can be described thus: Toxicity day survivors expressed as number of animals that survived to day five/ number of test animals under control group A at a dose of 100 mg/kg; 3 survived out of 6. Type of assay: functional, Mus musculus.
A short description of assay [2]: Toxicity day survivors expressed as number of animals that survived to day five/ number of test animals under control group A at a dose of 6.25 mg/kg. Type of assay: functional, Mus musculus.
Assay [3] can be described thus: Antileukemic activity against Murine P388 lymphocytic leukemia, body weight difference of the test animals compared to control group A animals at a dose of 50 mg/kg. Type of assay: functional, Mus musculus. The arrangement: unit not given here. In short, it runs like this:
(§1)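 CD2F1 mice implanted intraperitoneally with ascitic fluid carrying ca. 1×10^6 P388 cells, under the NCI protocol. Dosing was intraperitoneal, starting 24 h after inoculation, then every 24 h for five doses in total. The body weight difference of treated mice is taken against untreated controls. Toxicity day survivors are the mice alive at day five out of those tested.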

For assay [4], the system named is P388. Briefly: Log cell population relative to cell population at the beginning of treatment compared to control group A at a dose of 6.25 mg/kg. Type of assay: functional, Mus musculus.
The nature of assay [5]: Percent increase in life span of test animals compared to untreated tumor-bearing control group A animals at a dose of 25 mg/kg. Type of assay: functional. To be noted: Mus musculus.
Assay [6] in a line: Toxicity day survivors expressed as number of animals that survived to day five/ number of test animals under control group A at a dose of 200 mg/kg; 6 survived out of 6. Type of assay: functional, Mus musculus.
Assay [7] in a line: Antileukemic activity against Murine P388 lymphocytic leukemia, body weight difference of the test animals compared to control group A animals at a dose of 12.5 mg/kg. Type of assay: functional, Mus musculus. The procedure, abridged:
as §1

The nature of assay [8]: Percent increase in life span of test animals compared to untreated tumor-bearing control group A animals at a dose of 6.25 mg/kg. Type of assay: functional. To be noted: Mus musculus.
Assay [9] can be described thus: Antileukemic activity against Murine P388 lymphocytic leukemia, body weight difference of the test animals compared to control group A animals at a dose of 100 mg/kg. Type of assay: functional, Mus musculus. The arrangement: unit not given here. In short, it runs like this: as §1
A short description of assay [10]: Toxicity day survivors expressed as number of animals that survived to day five/ number of test animals under control group A at a dose of 50 mg/kg; 5 survived out of 6. Type of assay: functional, Mus musculus.
The test system of assay [11] is P388. Briefly: Log cell population relative to cell population at the beginning of treatment compared to control group A at a dose of 12.5 mg/kg. Type of assay: functional, Mus musculus.
Assay [12] in a line: Antileukemic activity against Murine P388 lymphocytic leukemia, body weight difference of the test animals compared to control group A animals at a dose of 6.25 mg/kg. Type of assay: functional, Mus musculus. The procedure, abridged:
as §1

Assay [13] relates to P388. In words: Log cell population relative to cell population at the beginning of treatment compared to control group A at a dose of 25 mg/kg. Type of assay: functional, Mus musculus.
Assay [14] in a line: Antileukemic activity against Murine P388 lymphocytic leukemia, body weight difference of the test animals compared to control group A animals at a dose of 25 mg/kg. Type of assay: functional, Mus musculus. The arrangement: unit not given here. In short, it runs like this:
as §1

Assay [15] in a line: Toxicity day survivors expressed as number of animals that survived to day five/ number of test animals under control group A at a dose of 25 mg/kg; 6 survived out of 6. Type of assay: functional, Mus musculus.
Assay [16] in a line: Toxicity day survivors expressed as number of animals that survived to day five/ number of test animals under control group A at a dose of 12.5 mg/kg; 6 survived out of 6. Type of assay: functional, Mus musculus.
A short description of assay [17]: Percent increase in life span of test animals compared to untreated tumor-bearing control group A animals at a dose of 12.5 mg/kg. Type of assay: functional. To be noted: Mus musculus.
The nature of assay [18]: Antileukemic activity against Murine P388 lymphocytic leukemia, body weight difference of the test animals compared to control group C animals at a dose of 25 mg/kg. Type of assay: functional, Mus musculus. The procedure, abridged:
as §1

The nature of assay [19]: Antileukemic activity against Murine P388 lymphocytic leukemia and toxicity day survivors expressed as number of animals that survived to day five/ number of test animals under control group C at a dose of 50 mg/kg; 6 survived out of 6. Type of assay: functional, Mus musculus.
Assay [20] is described as follows: Toxicity day survivors expressed as number of animals that survived to day five/ number of test animals under control group C at a dose of 100 mg/kg; 6 survived out of 6. Type of assay: functional, Mus musculus.
Assay [21] relates to P388. Briefly: Log cell population relative to cell population at the beginning of treatment compared to control group C at a dose of 25 mg/kg. Type of assay: functional, Mus musculus.
Assay [22] can be described thus: Antileukemic activity against Murine P388 lymphocytic leukemia, body weight difference of the test animals compared to control group C animals at a dose of 50 mg/kg. Type of assay: functional, Mus musculus. The arrangement: unit not given here. The procedure, abridged:
as §1

A short description of assay [23]: Antileukemic activity against Murine P388 lymphocytic leukemia, body weight difference of the test animals compared to control group C animals at a dose of 200 mg/kg. Type of assay: functional, Mus musculus. In short, it runs like this:
as §1

Assay [24] is described as follows: Percent increase in life span of test animals compared to untreated tumor-bearing control group C animals at a dose of 25 mg/kg. Type of assay: functional. To be noted: Mus musculus.
Assay [25] has as its system P388. Briefly: Log cell population relative to cell population at the beginning of treatment compared to control group C at a dose of 50 mg/kg. Type of assay: functional, Mus musculus.
The nature of assay [26]: Percent increase in life span of test animals compared to untreated tumor-bearing control group C animals at a dose of 50 mg/kg. Type of assay: functional. To be noted: Mus musculus.
Assay [27] in a line: Toxicity day survivors expressed as number of animals that survived to day five/ number of test animals under control group C at a dose of 200 mg/kg; 6 survived out of 6. Type of assay: functional, Mus musculus.
A short description of assay [28]: Toxicity day survivors expressed as number of animals that survived to day five/ number of test animals under control group C at a dose of 25 mg/kg; 6 survived out of 6. Type of assay: functional, Mus musculus.
The nature of assay [29]: Percent increase in life span of test animals compared to untreated tumor-bearing control group C animals at a dose of 100 mg/kg. Type of assay: functional. To be noted: Mus musculus.
Assay [30] has as its system P388. In words: Log cell population relative to cell population at the beginning of treatment compared to control group C at a dose of 100 mg/kg. Type of assay: functional, Mus musculus.
The nature of assay [31]: Antileukemic activity against Murine P388 lymphocytic leukemia, body weight difference of the test animals compared to control group C animals at a dose of 100 mg/kg. Type of assay: functional, Mus musculus. The arrangement: unit not given here. The procedure, abridged:
as §1

Assay [32] in a line: Percent increase in life span of test animals compared to untreated tumor-bearing control group A animals at a dose of 50 mg/kg. Type of assay: functional. To be noted: Mus musculus.
Assay [33] in a line: Toxicity day survivors expressed as number of animals that survived to day five/ number of test animals under control group A at a dose of 100 mg/kg; 6 survived out of 6. Type of assay: functional, Mus musculus.
The nature of assay [34]: Percent increase in life span of test animals compared to untreated tumor-bearing control group A animals at a dose of 400 mg/kg. Type of assay: functional. To be noted: Mus musculus.
Assay [35] in a line: Toxicity day survivors expressed as number of animals that survived to day five/ number of test animals under control group A at a dose of 400 mg/kg; 6 survived out of 6. Type of assay: functional, Mus musculus.
Assay [36] is described as follows: Antileukemic activity against Murine P388 lymphocytic leukemia, body weight difference of the test animals compared to control group A animals at a dose of 400 mg/kg. Type of assay: functional, Mus musculus. The procedure, abridged: as §1
The nature of assay [37]: Percent increase in life span of test animals compared to untreated tumor-bearing control group A animals at a dose of 100 mg/kg. Type of assay: functional. To be noted: Mus musculus.
A short description of assay [38]: Percent increase in life span of test animals compared to untreated tumor-bearing control group A animals at a dose of 200 mg/kg. To be noted: Mus musculus. Type of assay: functional.
A short description of assay [39]: Antileukemic activity against Murine P388 lymphocytic leukemia, body weight difference of the test animals compared to control group A animals at a dose of 200 mg/kg. Type of assay: functional, Mus musculus. In short, it runs like this:
as §1

A short description of assay [40]: Toxicity day survivors expressed as number of animals that survived to day five/ number of test animals under control group A at a dose of 50 mg/kg; 6 survived out of 6. Type of assay: functional, Mus musculus.
The nature of assay [41]: Toxicity day survivors expressed as number of animals that survived to day five/ number of test animals under control group C at a dose of 50 mg/kg; 6 survived out of 6. Type of assay: functional, Mus musculus.

On to `Cc1c(COC(=O)NC(C)C)c(COC(=O)NC(C)C)c2n1CSC2`, for which the TDS in assay [1] came to 3; in assay [2] it was 6; in assay [6] it was 0; in assay [10] it was 5; in [15] it was 6; in assay [16] it was 6. Moreover, the BWD in [3] was -3.5; in assay [7], -1.9; in assay [9] it was -4.9; in assay [12], -1.3; in assay [14] it was 1.9. Also, the KE in the assay with P388 [4] worked out at 1.27; with P388 [11], 0.4; in the assay with P388 [13], 2.61. Further, the ILS at 25 mg/kg in assay [5] is 73%. In addition, the ILS at 6.25 mg/kg in [8] was 54%. Further, the ILS at 12.5 mg/kg in assay [17] stood at 42%.

With `CNC(=O)OCc1c(COC(=O)NC)c2n(c1C)CS(=O)(=O)C2`, the BWD in [18] was 0.3; in [22], 0.6; in [23], -2.1; in [31], -2.5. Further, the TDS in assay [19], in assay [20], in assay [27] and in [28] was 6 throughout. Besides, the KE is -0.05 in the assay on P388 [21], 0.03 with P388 [25] and 0.33 in the assay with P388 [30]. Also, in [24], the ILS at 25 mg/kg was found to be 22%. In addition, the ILS at 50 mg/kg in assay [26] stood at 40%. Moreover, the ILS at 100 mg/kg in [29] came out at 104%.

Turning to `CC(C)NC(=O)OCc1c(COC(=O)NC(C)C)c(-c2ccc(Cl)c(Cl)c2)n2c1CSC2`, the ILS at 50 mg/kg in assay [32] is -12%. In addition, the TDS in assay [33], in assay [35], in [6], in [40] and in assay [15] was 6 throughout. Moreover, the BWD in [3] is -1.3; in assay [36], -1.3; in assay [9], -0.9; in assay [39], -1.7; in assay [14], -1.3. Moreover, the ILS at 400 mg/kg in [34] was -11%. The ILS at 25 mg/kg in [5] is -9%. In assay [37], the ILS at 100 mg/kg was -13%. Moreover, the ILS at 200 mg/kg in [38] was -12%.

For the compound `CNC(=O)OCc1c(COC(=O)NC)c2n(c1C)CSC2`, the BWD in [18] was -1; in assay [22], -1.7; in assay [23], -1.9; in [31], -2.2. Besides, the TDS in assay [20], in assay [27], in assay [28] and in assay [41] was 6 throughout. For the same compound, the figures for the KE in the assay on P388 [21] and in the assay with P388 [25] were -0.03 and 0, respectively. Besides, the ILS at 25 mg/kg in assay [24] is 26%. Further, in assay [26], the ILS at 50 mg/kg is 32%.
